# Reference: ChEMBL document CHEMBL6083205, “A comprehensive apoptotic assessment of niloticin in cervical cancer cells: a tirucallane-type triterpenoid from Aphanamixis polystachya (Wall.) Parker” (RSC Med Chem, 2024)
# Test system: HeLa
# Test: Antiproliferative activity against human HeLa cells assessed as inhibition of cell growth incubated for 24 hrs by MTT assay
# Format: functional, cell-based
# Procedure, shortened: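 Cells kept in DMEM with 10% FBS and 1% antibiotic-antimycotic at 37 °C and 5% CO2. Seeded at 8 × 10^3 cells per 100 μL and left 24 h, then exposed 24 h to 5, 10, 20, 50 or 100 μM. MTT at 0.5 mg/mL in HBSS was added for 2–4 h at 37 °C in the dark. Formazan was dissolved in DMSO, A570 was read, and IC50 was derived.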
compound,measurement,value
COc1cccc2c1C(=O)c1c(O)c3c(c(O)c1C2=O)C[C@@](O)(C(=O)CO)C[C@@H]3O[C@H]1C[C@H](N)[C@H](O)[C@H](C)O1 [DOXORUBICIN],IC50,32.2 µM
